Tests used:
[1] = Selectivity index, ratio of CC50 for human MT4 cells to EC50 for HIV2 ROD; assay type: toxicity, cell-based; details: read-out: Ratio CC50/EC50
In short: (§1)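 Selectivity index is CC₅₀ in uninfected MT-4 cells divided by EC₅₀ against the given strain (IIIB or ROD). Both values come from parallel 4-day MTT assays, with cells infected at a multiplicity of infection of 0.02.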

[2] = Selectivity index, ratio of CC50 for human MT4 cells to EC50 for HIV1 3B; assay type: toxicity, cell-based; details: read-out: Ratio CC50/EC50; in short: as §1
[3] = system: Human immunodeficiency virus 2; experiment: Antiviral activity against HIV2 ROD infected in human MT4 cells assessed as protection from virus-induced cytopathogenicity after 4 days by MTT assay; assay type: functional, organism-based; details: Human immunodeficiency virus 2, ISOLATE ROD, MT4, 96 h
In short: (§2)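 MT-4 cells at 1 × 10⁵ cells/mL infected with HIV (IIIB or ROD) at a multiplicity of infection of 0.02, using virus stocks titrated in MT-4 cells as CCID₅₀. Compound present during a 4-day incubation at 37 °C. Viable cells counted by MTT. EC₅₀ is the concentration protecting cells against viral cytopathogenicity by 50%. Values are means of at least two separate experiments.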

[4] = system: Human immunodeficiency virus 1; experiment: Antiviral activity against HIV1 expressing reverse transcriptase K103N/Y181C double mutant infected in human MT4 cells assessed as protection against virus-induced cytopathogenicity after 4 days by MTT assay; assay type: functional, organism-based; details: Human immunodeficiency virus 1, MT4, 96 h
In short: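 RES056 strain (carries K103N and Y181C), titrated in MT-4 cells as CCID50. MT-4 cells at 1 × 10⁵ cells/mL infected at MOI 0.02 and incubated 4 days at 37 °C with compound. Viable cells counted by MTT. EC50 is the concentration protecting cells by 50% against viral cytopathogenicity. Values are means of at least two separate experiments.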

[5] = system: Human immunodeficiency virus 1; experiment: Antiviral activity against HIV1 3B infected in human MT4 cells assessed as protection from virus-induced cytopathogenicity after 4 days by MTT assay; assay type: functional, organism-based; details: Human immunodeficiency virus 1, 3B, MT4, 96 h; in short: as §2
[6] = Cytotoxicity against human MT4 cells after 4 days by MTT assay; assay type: cell-based
In short: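 Uninfected MT-4 cells were run in parallel with the antiviral assay: 4 days at 37 °C with compound, then viability read by MTT. CC₅₀ is the concentration that reduces viability of uninfected cells by 50%. Values are means of at least two separate experiments.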

[7] = system: Human immunodeficiency virus 1; experiment: Ratio of nevirapine EC50 to compound EC50 for HIV1 3B infected in human MT4 cells; assay type: functional
[8] = system: Human immunodeficiency virus 1; experiment: Ratio of delavirdine EC50 to compound EC50 for HIV1 3B infected in human MT4 cells; assay type: functional

SMILES	selectivity ratio [1]	selectivity ratio [2]	EC50 [3] [µM]	EC50 [4] [µM]	EC50 [5] [µM]	CC50 at 96 h [6] [µM]	Ratio EC50 [7]	Ratio EC50 [8]
N#Cc1ccc(Nc2nccc(/C(=N\O)c3ccc(F)cc3)n2)cc1	> 19	> 456	19.9	13.8	0.827	> 377		
N#Cc1ccc(Nc2nccc(/C(=N\O)c3ccc(Cl)cc3)n2)cc1	≤ 2	209	≥ 7.33	≥ 7.62	0.083	17.2		
N#Cc1ccc(Nc2nccc(/C(=N\O)c3ccccc3Br)n2)cc1	< 1	2500	> 13.2	> 13.2	0.005	13.2		
N#Cc1ccc(Nc2nccc(/C(=N\O)c3cccc(Br)c3)n2)cc1	< 1	65	> 23.5	> 23.5	0.362	23.5		
N#Cc1ccc(Nc2nccc(/C(=N\O)c3ccc(Br)cc3)n2)cc1	≤ 5	205	≥ 4.97	≥ 7.21	0.127	26		
Cc1ccccc1/C(=N/O)c1ccnc(Nc2ccc(C#N)cc2)n1	< 1	619	> 29.9	≥ 1.59	0.048	29.9		
Cc1ccc(/C(=N/O)c2ccnc(Nc3ccc(C#N)cc3)n2)cc1	≤ 2	2390	≥ 6.54	≥ 5.1	0.006	13.3		
N#Cc1ccc(Nc2nccc(/C(=N\O)c3cccc(F)c3)n2)cc1	≤ 2	67.9	≥ 8.33	≥ 6.7	0.225	15.3		
Cc1cccc(/C(=N/O)c2ccnc(Nc3ccc(C#N)cc3)n2)c1	< 1	626	≥ 11.6	4.52	0.032	20		
COc1cccc(/C(=N/O)c2ccnc(Nc3ccc(C#N)cc3)n2)c1	3.67	1220	8.31	8.72	0.025	30.5	8	29
COc1ccc(/C(=N/O)c2ccnc(Nc3ccc(C#N)cc3)n2)cc1	≤ 11	3790	≥ 4.72	10.3	0.013	50.2		
CC(C)(C)c1ccc(/C(=N/O)c2ccnc(Nc3ccc(C#N)cc3)n2)cc1	< 1	234	≥ 33.7	7.2	0.144	33.7		
N#Cc1ccc(Nc2nccc(/C(=N\O)c3ccccc3Cl)n2)cc1	< 1	997	> 12.6	> 12.6	0.013	12.6		
N#Cc1ccc(Nc2nccc(/C(=N\O)c3cccc(Cl)c3)n2)cc1	≤ 4	102	≥ 7.3	> 14.9	0.298	30.4		
Cc1cc(C)cc(/C(=N/O)c2ccnc(Nc3ccc(C#N)cc3)n2)c1	≤ 4	756	≥ 8.96	7.89	0.047	35.9		
N#Cc1ccc(Nc2nccc(/C(=N\O)c3ccccc3)n2)cc1	< 1	24.6	≥ 14	5.6	0.569	14		
N#Cc1ccc(Nc2nccc(/C(=N\O)c3ccccc3F)n2)cc1	< 1	106	> 5.67	> 5.67	0.053	5.67		
N#Cc1ccc(Nc2nccc(/C(=N\O)c3cccc4ccccc34)n2)cc1	< 1	844	> 33.1	> 33.1	0.039	33.1		
N#Cc1ccc(Nc2nccc(/C(=N\O)c3ccc4ccccc4c3)n2)cc1	< 1	673	> 14.3	> 14.3	0.047	31.6		
CC(C)Nc1cccnc1N1CCN(C(=O)c2cc3cc(NS(C)(=O)=O)ccc3[nH]2)CC1 [DELAVIRDINE]		> 62		> 43.8	0.72	> 43.8		
O=C1Nc2ccc(Cl)cc2[C@@](C#CC2CC2)(C(F)(F)F)O1 [EFAVIRENZ]				0.18		> 6.34		
Cc1ccnc2c1NC(=O)c1cccnc1N2C1CC1 [NEVIRAPINE]		> 75		> 15	0.2	> 15		
